In ChEMBL document CHEMBL3217698, “Syntheses and biological evaluation of new cephalosporin-oxazolidinone conjugates” (2010):

What was measured:
[1] = tested on: Pseudomonas aeruginosa; assay: Antimicrobial activity against Pseudomonas aeruginosa K799/WT assessed as faint inhibition zone at 37 degC for 24 hrs by agar diffusion method; type: functional
In short: (§1)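 Each solution at 2.0 mM in DMSO:MeOH (1:9), 50 μL filled into 9 mm agar wells (Standard I Nutrient or Mueller Hinton II Agar). Incubation at 37 °C for 24 h. Inhibition zone diameter measured in mm; a partially clear zone or colonies inside the zone noted as p.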

[2] = tested on: Escherichia coli; assay: Antimicrobial activity against Escherichia coli SG458 assessed as partially clear inhibition zone at 37 degC for 24 hrs by agar diffusion method; type: functional
In short: (§2)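 Agar well diffusion. Each 9 mm well in nutrient or Mueller Hinton II agar received 50 μL of a 1.0 mM solution in DMSO:MeOH (1:9). Plates were incubated at 37 °C for 24 h. The inhibition zone diameter was read in mm, including the well. A "p" marks a partially clear zone or colonies inside the zone.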

[3] = tested on: Enterococcus faecalis; assay: Antimicrobial activity against vancomycin-resistant Enterococcus faecalis 1528 assessed as inhibition zone at 37 degC for 24 hrs by agar diffusion method; type: functional
In short: as §2, with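 “of a 2.0 mM solution” for “of a 1.0 mM solution”, “including the 9 mm well. A” for “including the well. A”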

[4] = tested on: Staphylococcus aureus; assay: Antimicrobial activity against Staphylococcus aureus Efs1 assessed as partially clear inhibition zone at 37 degC for 24 hrs by agar diffusion method; type: functional
In short: as §2, with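 “of a 2.0 mM solution” for “of a 1.0 mM solution”, “including the 9 mm well. A” for “including the well. A”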

[5] = tested on: Pseudomonas aeruginosa; assay: Antimicrobial activity against Pseudomonas aeruginosa K799/WT assessed as partially clear inhibition zone at 37 degC for 24 hrs by agar diffusion method; type: functional
In short: as §2, with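 “of a 2.0 mM solution” for “of a 1.0 mM solution”, “including the 9 mm well. A” for “including the well. A”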

[6] = tested on: Mycolicibacterium vaccae; assay: Antimicrobial activity against Mycobacterium vaccae IMET assessed as inhibition zone at 37 degC for 24 hrs by agar diffusion method; type: functional
In short: (§3)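 Well diffusion: 50 μL of a 1.0 mM solution in DMSO:MeOH (1:9) filled into 9 mm wells cut in Standard I Nutrient Agar or Mueller Hinton II Agar. Plates incubated at 37 °C for 24 h, then growth inhibition zone read in mm. Partially clear zones, or colonies within the zone, recorded as p.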

[7] = tested on: Staphylococcus aureus; assay: Antimicrobial activity against methicillin-resistant Staphylococcus aureus 134/93 assessed as inhibition zone at 37 degC for 24 hrs by agar diffusion method; type: functional
In short: as §2, with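 “of a 2.0 mM solution” for “of a 1.0 mM solution”, “including the 9 mm well. A” for “including the well. A”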

[8] = tested on: Bacillus subtilis; assay: Antimicrobial activity against Bacillus subtilis ATCC 6633 assessed as inhibition zone at 37 degC for 24 hrs by agar diffusion method; type: functional; in short: as §3
[9] = tested on: Micrococcus luteus; assay: Antimicrobial activity against Micrococcus luteus ATCC 10240 assessed as unclear inhibition zone at 37 degC for 24 hrs by agar diffusion method; type: functional; in short: as §2
[10] = tested on: Micrococcus luteus; assay: Antimicrobial activity against Micrococcus luteus ATCC 10240 assessed as inhibition zone at 37 degC for 24 hrs by agar diffusion method; type: functional; in short: as §3
[11] = tested on: Staphylococcus aureus; assay: Antimicrobial activity against Staphylococcus aureus SG511 assessed as inhibition zone at 37 degC for 24 hrs by agar diffusion method; type: functional; in short: as §3
[12] = tested on: Staphylococcus aureus; assay: Antimicrobial activity against Staphylococcus aureus Efs4 assessed as partially clear inhibition zone at 37 degC for 24 hrs by agar diffusion method; type: functional
In short: as §2, with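 “of a 2.0 mM solution” for “of a 1.0 mM solution”, “including the 9 mm well. A” for “including the well. A”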

[13] = tested on: Staphylococcus aureus; assay: Antimicrobial activity against Staphylococcus aureus Efs1 assessed as inhibition zone at 37 degC for 24 hrs by agar diffusion method; type: functional; in short: as §1
[14] = tested on: Pseudomonas aeruginosa; assay: Antimicrobial activity against Pseudomonas aeruginosa K799/61 assessed as inhibition zone at 37 degC for 24 hrs by agar diffusion method; type: functional; in short: as §1
[15] = tested on: Staphylococcus aureus; assay: Antimicrobial activity against Staphylococcus aureus Efs4 assessed as inhibition zone at 37 degC for 24 hrs by agar diffusion method; type: functional; in short: as §1
[16] = tested on: Pseudomonas aeruginosa; assay: Antimicrobial activity against Pseudomonas aeruginosa K799/61 assessed as faint inhibition zone at 37 degC for 24 hrs by agar diffusion method; type: functional
In short: as §2, with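 “of a 2.0 mM solution” for “of a 1.0 mM solution”, “including the 9 mm well. A” for “including the well. A”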

[17] = tested on: Micrococcus luteus; assay: Antimicrobial activity against Micrococcus luteus ATCC 10240 assessed as partially clear inhibition zone at 37 degC for 24 hrs by agar diffusion method; type: functional; in short: as §2
[18] = tested on: Bacillus subtilis; assay: Antimicrobial activity against Bacillus subtilis ATCC 6633 assessed as partially clear inhibition zone at 37 degC for 24 hrs by agar diffusion method; type: functional; in short: as §3
[19] = tested on: Escherichia coli; assay: Antimicrobial activity against Escherichia coli SG458 assessed as inhibition zone at 37 degC for 24 hrs by agar diffusion method; type: functional; in short: as §3
[20] = tested on: Pseudomonas aeruginosa; assay: Antimicrobial activity against Pseudomonas aeruginosa K799/61 assessed as partially clear inhibition zone at 37 degC for 24 hrs by agar diffusion method; type: functional
In short: as §2, with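 “of a 2.0 mM solution” for “of a 1.0 mM solution”, “including the 9 mm well. A” for “including the well. A”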

[21] = tested on: Staphylococcus aureus; assay: Antimicrobial activity against Staphylococcus aureus SG511 assessed as inhibition zone at 5 ug/ml at 37 degC for 24 hrs by agar diffusion method; conditions: SG511, 24 h, read-out: IZ
[22] = tested on: Micrococcus luteus; assay: Antimicrobial activity against Micrococcus luteus ATCC 10240 assessed as inhibition zone at 5 ug/ml at 37 degC for 24 hrs by agar diffusion method; type: functional; conditions: ATCC 10240, 24 h, read-out: IZ
In short: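 Agar well diffusion with the control antibiotic dissolved in water at 5 μg/mL. 50 μL was placed in each 9 mm well in nutrient or Mueller Hinton II agar. Plates were incubated at 37 °C for 24 h, and the inhibition zone diameter was read in mm, including the well.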

[23] = tested on: Bacillus subtilis; assay: microbe, parasite or virus in culture; conditions: ATCC 6633, 24 h, read-out: IZ
[24] = tested on: Staphylococcus aureus; assay: Antimicrobial activity against Staphylococcus aureus Efs1 assessed as inhibition zone at 5 ug/ml at 37 degC for 24 hrs by agar diffusion method; conditions: Efs1, 24 h, read-out: IZ
[25] = tested on: Pseudomonas aeruginosa; assay: Antimicrobial activity against Pseudomonas aeruginosa K799/WT assessed as inhibition zone at 5 ug/ml at 37 degC for 24 hrs by agar diffusion method; conditions: read-out: IZ
[26] = tested on: Staphylococcus aureus; assay: Antimicrobial activity against Staphylococcus aureus Efs4 assessed as inhibition zone at 5 ug/ml at 37 degC for 24 hrs by agar diffusion method; conditions: Efs4, 24 h, read-out: IZ
[27] = tested on: Mycolicibacterium vaccae; assay: Antimicrobial activity against Mycobacterium vaccae IMET assessed as inhibition zone at 5 ug/ml at 37 degC for 24 hrs by agar diffusion method; type: functional; conditions: read-out: IZ
In short: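 Ciprofloxacin dissolved in water at 5 μg/mL and filled into 9 mm wells in nutrient or Mueller Hinton II agar. Plates held at 37 °C for 24 h, after which the growth inhibition zone was read in mm.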

[28] = tested on: Staphylococcus aureus; assay: microbe, parasite or virus in culture; conditions: 134/93, 24 h, read-out: IZ
[29] = tested on: Enterococcus faecalis; assay: microbe, parasite or virus in culture; conditions: Enterococcus faecalis, 1528, 24 h, read-out: IZ
[30] = tested on: Pseudomonas aeruginosa; assay: Antimicrobial activity against Pseudomonas aeruginosa K799/61 assessed as inhibition zone at 5 ug/ml at 37 degC for 24 hrs by agar diffusion method; conditions: K799/61, 24 h, read-out: IZ
[31] = tested on: Escherichia coli; assay: Antimicrobial activity against Escherichia coli SG458 assessed as inhibition zone at 5 ug/ml at 37 degC for 24 hrs by agar diffusion method; conditions: SG458, 24 h, read-out: IZ
[32] = tested on: Pseudomonas aeruginosa; assay: Antimicrobial activity against Pseudomonas aeruginosa K799/WT assessed as inhibition zone at 37 degC for 24 hrs by agar diffusion method; type: functional; in short: as §1

SMILES | inhibition zone (IZ) [1] [mm] | inhibition zone (IZ) [2] [mm] | inhibition zone (IZ) [3] [mm] | inhibition zone (IZ) [6] [mm] | inhibition zone (IZ) [7] [mm] | inhibition zone (IZ) [8] [mm] | inhibition zone (IZ) [9] [mm] | inhibition zone (IZ) [10] [mm] | inhibition zone (IZ) [11] [mm] | inhibition zone (IZ) [12] [mm] | inhibition zone (IZ) [13] [mm] | inhibition zone (IZ) [14] [mm] | inhibition zone (IZ) [15] [mm] | inhibition zone (IZ) [16] [mm] | inhibition zone (IZ) [18] [mm] | inhibition zone (IZ) [19] [mm] | also measured
CC(=O)NC[C@H]1CN(c2ccc(N3CCNCC3)c(F)c2)C(=O)O1 | 18 | 14 | 25 | 35 | 25 | 26 | 30 | 23 | 18 | 18 | 31 | 20 | 14 | 30 | – | – | inhibition zone (IZ) [4]: 35 mm; inhibition zone (IZ) [5]: 11 mm
CC(=O)OC[C@H]1CN(c2ccc(N3CCNCC3)c(F)c2)C(=O)O1 | 15 | 13 | 25 | 42 | 29 | 24 | 40 | – | 21 | 23 | 31 | 16 | 19 | 26 | 26 | – | inhibition zone (IZ) [17]: 31 mm
CC(=O)OC[C@H]1CN(c2ccc(N3CCN(C(=O)OCC4=C(C(=O)O)N5C(=O)[C@@H](NC(=O)Cc6ccccc6)[C@H]5SC4)CC3)c(F)c2)C(=O)O1 | 17 | – | 26 | 44 | 27 | 43 | – | 42 | 36 | – | 40 | 22 | 31 | – | 47 | 33 | inhibition zone (IZ) [20]: 31 mm
CC(=O)NC[C@H]1CN(c2ccc(N3CCN(C(=O)OCC4=C(C(=O)O)N5C(=O)[C@@H](NC(=O)Cc6ccccc6)[C@H]5SC4)CC3)c(F)c2)C(=O)O1 | 20 | – | 23 | 30 | 17 | 42 | – | 38 | 34 | – | 40 | 24 | 30 | 33 | 45 | 33 | inhibition zone (IZ) [5]: 15 mm; inhibition zone (IZ) [17]: 42 mm
CC(=O)OCC1=C(C(=O)O)N2C(=O)[C@@H](NC(=O)Cc3ccccc3)[C@H]2SC1 [CEFALORAM] | 11 | – | 23 | 0 | 13 | 46 | 44 | 38 | 39 | – | 43 | 23 | 35 | – | 52 | 35 | –
O=C(O)c1cn(C2CC2)c2cc(N3CCNCC3)c(F)cc2c1=O [CIPROFLOXACIN] | – | – | – | – | – | – | – | – | – | – | – | – | – | – | – | – | zone of inhibition at 5 µg/mL [21]: 18 mm; zone of inhibition at 5 µg/mL [22]: 0 mm; zone of inhibition at 5 µg/mL [23]: 31 mm; zone of inhibition at 5 µg/mL [24]: 0 mm; zone of inhibition at 5 µg/mL [25]: 29 mm; zone of inhibition at 5 µg/mL [26]: 0 mm; zone of inhibition at 5 µg/mL [27]: 23 mm; zone of inhibition at 5 µg/mL [28]: 0 mm; zone of inhibition at 5 µg/mL [29]: 15 mm; zone of inhibition at 5 µg/mL [30]: 35 mm; zone of inhibition at 5 µg/mL [31]: 34 mm
CC(=O)NC[C@H]1CN(c2ccc(N3CCOCC3)c(F)c2)C(=O)O1 [LINEZOLID] | – | 28 | 34 | 52 | 42 | 33 | 45 | 38 | 35 | 39 | 34 | – | 35 | – | 37 | 23 | inhibition zone (IZ) [4]: 39 mm; inhibition zone (IZ) [32]: 0 mm; inhibition zone (IZ) [20]: 10 mm
